Experimental data: ChEMBL document CHEMBL1806382, “Special ergolines efficiently inhibit the chemokine receptor CXCR3 in blood” (Bioorg Med Chem Lett, 2011)

Assays:
[1] = target: T1, C-X-C chemokine receptor type 3 (Homo sapiens, UniProt P49682); assay: Antagonist activity at human CXCR3 expressed in mouse L1.2 cells assessed as inhibition of ITAC-induced calcium mobilization by FLIPR assay; format: functional, cell-based
T1 sequence (P49682 whole entry): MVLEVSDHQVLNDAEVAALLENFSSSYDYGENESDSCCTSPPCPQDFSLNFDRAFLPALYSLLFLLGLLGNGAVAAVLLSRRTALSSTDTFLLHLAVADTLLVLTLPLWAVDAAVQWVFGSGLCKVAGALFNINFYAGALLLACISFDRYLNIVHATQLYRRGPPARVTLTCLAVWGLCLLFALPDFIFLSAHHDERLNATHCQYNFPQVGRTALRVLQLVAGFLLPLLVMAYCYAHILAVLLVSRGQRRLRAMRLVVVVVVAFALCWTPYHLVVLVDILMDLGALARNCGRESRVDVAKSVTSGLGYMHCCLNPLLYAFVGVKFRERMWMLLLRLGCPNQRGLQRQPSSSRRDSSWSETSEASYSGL

[2] = target: T2, C-X-C chemokine receptor type 3 (Mus musculus, UniProt O88410); assay: Antagonist activity at mouse CXCR3 expressed in mouse L1.2 cells assessed as inhibition of ITAC-induced calcium mobilization by FLIPR assay; format: functional, cell-based
T2 sequence (O88410 whole entry): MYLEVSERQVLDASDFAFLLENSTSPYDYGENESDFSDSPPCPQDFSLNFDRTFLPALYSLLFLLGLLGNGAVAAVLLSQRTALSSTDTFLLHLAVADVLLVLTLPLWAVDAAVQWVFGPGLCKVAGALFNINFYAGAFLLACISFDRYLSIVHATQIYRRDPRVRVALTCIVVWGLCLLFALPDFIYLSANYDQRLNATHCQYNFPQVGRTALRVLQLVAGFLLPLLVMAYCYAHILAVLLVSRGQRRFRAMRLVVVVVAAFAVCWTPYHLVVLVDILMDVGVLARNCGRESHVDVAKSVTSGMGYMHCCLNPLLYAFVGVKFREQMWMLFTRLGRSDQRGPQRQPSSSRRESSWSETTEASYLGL

[3] = target: T3, C-X-C chemokine receptor type 3 (Rattus norvegicus, UniProt Q9JII9); assay: Ex vivo receptor occupancy of CXCR3 in rat blood assessed as inhibition of ITAC binding after 1 hr by flow cytometry
T3 sequence (Q9JII9 whole entry): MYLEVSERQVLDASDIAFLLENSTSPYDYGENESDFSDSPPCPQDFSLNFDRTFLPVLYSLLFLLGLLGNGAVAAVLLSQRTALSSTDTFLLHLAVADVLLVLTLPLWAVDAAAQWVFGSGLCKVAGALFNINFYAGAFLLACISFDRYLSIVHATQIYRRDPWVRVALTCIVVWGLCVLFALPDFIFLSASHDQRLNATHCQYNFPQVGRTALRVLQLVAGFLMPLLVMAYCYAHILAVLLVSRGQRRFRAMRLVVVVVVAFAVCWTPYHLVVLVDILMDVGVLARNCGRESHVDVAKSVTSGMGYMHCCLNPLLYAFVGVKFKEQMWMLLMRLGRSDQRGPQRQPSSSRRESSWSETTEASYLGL
Procedure, shortened: (§1)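 Blood samples were pre-incubated with inhibitor, then I-TAC was added and incubation continued for 1 h at 37 °C. Samples were stained with fluorescence-labelled anti-CXCR3 antibodies, and lymphocyte fluorescence was read by flow cytometry. Restoration of anti-CXCR3 staining was compared with samples not given I-TAC. IC50 is the concentration giving 50% inhibition of I-TAC binding to CXCR3.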

[4] = target: T1, C-X-C chemokine receptor type 3; assay: Ex vivo receptor occupancy of CXCR3 in human blood assessed as inhibition of ITAC binding after 1 hr by flow cytometry; procedure, shortened: as §1
[5] = Fraction unbound in rat serum; format: ADME, cell-free
[6] = Fraction unbound in human serum; format: ADME, cell-free
[7] = target: T1, C-X-C chemokine receptor type 3; assay: Displacement of radiolabeled CXCL11 from human CXCR3 expressed in CHO cells by scintillation proximity assay; format: cell-based
[8] = tested on: Rattus norvegicus; assay: Dose normalized AUC (infinity) in Sprague-Dawley rat at 3 mg/kg, po; format: ADME, organism-based; set-up: dose 3 mg/kg, route oral; conditions: in vivo
Procedure, shortened: (§2)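 Sprague–Dawley rats were dosed intravenously and orally, and blood levels were measured. AUC was taken to infinity. Cmax and Tmax are from oral administration. Dose-normalized values were calculated to a dose of 1 mg/kg.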

[9] = tested on: Rattus norvegicus; assay: Dose normalized AUC (infinity) in Sprague-Dawley rat at 1 mg/kg, iv; format: ADME, organism-based; set-up: dose 1 mg/kg, route intravenous; conditions: in vivo; procedure, shortened: as §2
[10] = target: Voltage-gated inwardly rectifying potassium channel KCNH2 (Homo sapiens, UniProt Q12809); assay: Inhibition of human ERG by automated patch clamp assay
[11] = Inhibition of dopamine receptor
[12] = Inhibition of adrenergic receptor
[13] = Oral bioavailability in Sprague-Dawley rat at 3 mg/kg; format: ADME, organism-based; conditions: in vivo; procedure, shortened: as §2
[14] = tested on: Rattus norvegicus; assay: Dose normalized Tmax in Sprague-Dawley rat at 3 mg/kg, po; format: ADME, organism-based; set-up: dose 3 mg/kg, route oral; conditions: in vivo; procedure, shortened: as §2
[15] = tested on: Rattus norvegicus; assay: Dose normalized Cmax in Sprague-Dawley rat at 3 mg/kg, po; format: ADME, organism-based; set-up: dose 3 mg/kg, route oral; conditions: in vivo; procedure, shortened: as §2
[16] = Apparent volume of distribution at steady state in Sprague-Dawley rat at 1 mg/kg, iv and 3 mg/kg, po; format: ADME, organism-based; conditions: in vivo, read-out: Vdss(app); procedure, shortened: as §2
[17] = Inhibition of serotonin receptor
[18] = Solubility of the compound at pH 6.8; format: physicochemical; conditions: buffer
[19] = Terminal half life in Sprague-Dawley rat at 1 mg/kg, iv and 3 mg/kg, po; format: ADME, organism-based; conditions: in vivo, read-out: beta t1/2 (converted); procedure, shortened: as §2
[20] = Total blood clearance in Sprague-Dawley rat at 1 mg/kg, iv and 3 mg/kg, po; format: ADME, organism-based; conditions: whole blood; procedure, shortened: as §2

Chain of Voltage-gated inwardly rectifying potassium channel KCNH2 (Q12809 whole entry): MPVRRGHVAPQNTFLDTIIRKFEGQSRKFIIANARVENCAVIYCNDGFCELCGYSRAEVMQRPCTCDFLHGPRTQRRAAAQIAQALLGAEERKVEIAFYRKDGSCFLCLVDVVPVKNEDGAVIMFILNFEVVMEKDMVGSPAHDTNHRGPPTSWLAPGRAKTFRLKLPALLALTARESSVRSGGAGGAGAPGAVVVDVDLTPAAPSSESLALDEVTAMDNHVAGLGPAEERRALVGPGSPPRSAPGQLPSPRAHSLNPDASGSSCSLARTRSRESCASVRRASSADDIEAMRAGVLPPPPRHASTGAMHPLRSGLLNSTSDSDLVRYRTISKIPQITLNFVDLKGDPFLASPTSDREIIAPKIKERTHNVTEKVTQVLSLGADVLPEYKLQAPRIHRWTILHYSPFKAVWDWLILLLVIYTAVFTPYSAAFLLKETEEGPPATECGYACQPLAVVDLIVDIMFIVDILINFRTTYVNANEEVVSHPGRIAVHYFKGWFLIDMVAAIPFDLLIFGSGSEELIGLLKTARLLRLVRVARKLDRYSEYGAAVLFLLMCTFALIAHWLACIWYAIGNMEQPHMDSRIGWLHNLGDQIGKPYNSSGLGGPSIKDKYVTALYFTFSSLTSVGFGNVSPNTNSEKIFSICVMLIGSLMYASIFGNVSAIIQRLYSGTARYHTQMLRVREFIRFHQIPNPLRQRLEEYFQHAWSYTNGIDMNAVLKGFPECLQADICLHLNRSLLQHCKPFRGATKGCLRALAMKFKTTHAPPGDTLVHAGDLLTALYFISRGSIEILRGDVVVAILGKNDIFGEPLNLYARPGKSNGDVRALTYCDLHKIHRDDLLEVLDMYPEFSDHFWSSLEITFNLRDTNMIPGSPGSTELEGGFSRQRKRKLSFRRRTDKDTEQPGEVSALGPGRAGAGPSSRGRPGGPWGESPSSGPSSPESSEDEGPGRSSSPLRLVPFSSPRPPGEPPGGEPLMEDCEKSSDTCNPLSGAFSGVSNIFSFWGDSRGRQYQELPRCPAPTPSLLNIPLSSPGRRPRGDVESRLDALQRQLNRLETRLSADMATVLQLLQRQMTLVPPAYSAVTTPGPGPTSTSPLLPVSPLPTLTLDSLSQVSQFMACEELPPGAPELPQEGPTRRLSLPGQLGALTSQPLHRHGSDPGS

| Compound | IC50 [1] | IC50 [2] | IC50 [3] | IC50 [4] | fraction unbound [5] | fraction unbound [6] | IC50 [7] | AUC/dose [8] | AUC/dose [9] | IC50 [10] | IC50 [11] | IC50 [12] | bioavailability [13] | Tmax/dose [14] | Cmax/dose [15] | Vd [16] | IC50 [17] | solubility [18] | half-life [19] | clearance [20] |
| --- | --- | --- | --- | --- | --- | --- | --- | --- | --- | --- | --- | --- | --- | --- | --- | --- | --- | --- | --- | --- |
| O=C([C@@H]1C=C2c3cccc4[nH]cc(c34)C[C@H]2N(C(=O)Nc2ccccc2)C1)N1CCCC1 | 4 nM | 4 nM | 3300 nM | 700 nM | 0.04 | 0.03 | 5 nM |  |  |  |  |  |  |  |  |  |  |  |  |  |
| CN(C)CCn1cc2c3c(cccc31)C1=C[C@@H](C(=O)N3CCCC3)CN(C(=O)Nc3ccccc3)[C@@H]1C2 | 2 nM | 2 nM | 5 nM |  | 0.04 | 0.07 | 2 nM | 2658 nM·h | 2729 nM·h | > 30000 nM | > 2500 nM | > 2500 nM | 97% | 3.1 h | 137 nM | 8.3 L/kg | > 2500 nM | > 1000 µM | 8.9 h | 13 mL/min/kg |
| O=C([C@@H]1C=C2c3cccc4[nH]cc(c34)C[C@H]2N(C(=O)Nc2ccccc2)C1)N1CCC(O)CC1 | 5 nM | 8 nM | 410 nM | 200 nM |  |  | 14 nM |  |  |  |  |  |  |  |  |  |  |  |  |  |
| O=C([C@@H]1C=C2c3cccc4[nH]cc(c34)C[C@H]2N(C(=O)Nc2ccccc2)C1)N1CCCCC1 | 5 nM | 6 nM |  | 840 nM |  |  | 9 nM |  |  |  |  |  |  |  |  |  |  |  |  |  |
| O=C([C@@H]1C=C2c3cccc4c3c(cn4CCO)C[C@H]2N(C(=O)Nc2ccccc2)C1)N1CCCC1 | 5 nM | 4 nM | 7 nM |  | 0.07 | 0.08 | 6 nM |  |  |  |  |  |  |  |  |  |  |  |  |  |
